According to ChEMBL document CHEMBL1153433, “Design and synthesis of 2-amino-4-methylpyridine analogues as inhibitors for inducible nitric oxide synthase and in vivo evaluation of [18F]6-(2-fluoropropyl)-4-methyl-pyridin-2-amine as a potential PET tracer for inducible nitric oxide synthase” (J Med Chem, 2009):

Legend:
Liver [1] = assay: Biodistribution in C57BL/6N mouse liver at 50 uCi/110 uL, iv after 30 mins; type: ADME, organism-based; settings: in vivo, 0.5 h
In short: (§1)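 Untreated (control) male C57BL/6N mice aged 6-8 weeks. HPLC-purified tracer, ~50 μCi in 10% ethanol/saline, given i.v. via the tail vein. Mice were sacrificed at 5 min, 30 min, 1 h and 2 h post-injection. Tissues were removed, weighed and gamma-counted against diluted injectate standards. Data are %ID/g, mean ± SD, n = 4.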

Heart [2] = assay: Biodistribution in LPS treated C57BL/6N mouse heart at 50 uCi/110 uL, iv administered 6 hrs […] LPS challenge measured after 1 hr post drug dose; type: ADME, organism-based; settings: in vivo
In short: (§2)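 Male C57BL/6N mice aged 6-8 weeks received E. coli O127:B8 LPS in PBS, 10 mg/kg i.v., 6 h before tracer. Tracer ~50 μCi in 10% ethanol/saline, i.v. tail vein. Sacrifice was at 5 min, 30 min, 1 h or 2 h post-injection. Organs were weighed and gamma-counted with injectate standards. Data are %ID/g, mean ± SD, n = 4.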

Brain [3] = assay: Biodistribution in C57BL/6N mouse brain at 50 uCi/110 uL, iv after 2 hrs; type: ADME, organism-based; settings: in vivo; in short: as §1
Blood [4] = assay: Biodistribution in LPS treated C57BL/6N mouse blood at 50 uCi/110 uL, iv administered 6 hrs […] LPS challenge measured after 1 hr post drug dose; type: ADME, organism-based; settings: in vivo; in short: as §2
[5] = Metabolic stability in Sprague-Dawley rat plasma assessed as parent compound remaining at 400 uCi, iv after 5 mins by HPLC; type: ADME, organism-based; settings: read-out: Stability
In short: (§3)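 Anesthetized male Sprague-Dawley rat given 400 μCi [18F]tracer in 10% ethanol/saline i.v. via tail vein. Blood drawn by cardiac puncture at 5 and 30 min. Plasma separated by centrifugation, treated with 3 equivalents of acetonitrile and centrifuged; supernatant filtered and analysed by HPLC. Samples kept on ice.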

Blood [6] = assay: Biodistribution in C57BL/6N mouse blood at 50 uCi/110 uL, iv after 1 hr; type: ADME, organism-based; settings: in vivo; in short: as §1
Liver [7] = assay: Biodistribution in LPS treated C57BL/6N mouse liver at 50 uCi/110 uL, iv administered 6 hrs […] LPS challenge measured after 30 mins post drug dose; type: ADME, organism-based; settings: in vivo, 0.5 h
In short: (§4)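 Male C57BL/6N mice, 6-8 weeks; LPS (E. coli O127:B8) in PBS, 10 mg/kg i.v., given 6 h before tracer. HPLC-purified [18F]tracer ~50 μCi in 10% ethanol/saline i.v. via tail vein. Killed at 5 min, 30 min, 1 h or 2 h; tissues weighed and gamma-counted against diluted injectate standards. Reported as %ID/g, mean ± SD, n = 4.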

Heart [8] = assay: Biodistribution in C57BL/6N mouse heart at 50 uCi/110 uL, iv after 1 hr; type: ADME, organism-based; settings: in vivo; in short: as §1
Brain [9] = assay: Biodistribution in LPS treated C57BL/6N mouse brain at 50 uCi/110 uL, iv administered 6 hrs […] LPS challenge measured after 5 mins post drug dose; type: ADME, organism-based; settings: in vivo; in short: as §2
Bone [10] = assay: Biodistribution in C57BL/6N mouse bone at 50 uCi/110 uL, iv after 30 mins; type: ADME, organism-based, Bone element; settings: in vivo, 0.5 h; in short: as §1
Kidney [11] = assay: Biodistribution in C57BL/6N mouse kidney at 50 uCi/110 uL, iv after 30 mins; type: ADME, organism-based; settings: in vivo, 0.5 h; in short: as §1
Lung [12] = assay: Biodistribution in LPS treated C57BL/6N mouse lung at 50 uCi/110 uL, iv administered 6 hrs […] LPS challenge measured after 30 mins post drug dose; type: ADME, organism-based; settings: in vivo, 0.5 h; in short: as §4
Liver [13] = assay: Biodistribution in LPS treated C57BL/6N mouse liver at 50 uCi/110 uL, iv administered 6 hrs […] LPS challenge measured after 1 hr post drug dose; type: ADME, organism-based; settings: in vivo; in short: as §4
Heart [14] = assay: Biodistribution in LPS treated C57BL/6N mouse heart at 50 uCi/110 uL, iv administered 6 hrs […] LPS challenge measured after 2 hrs post drug dose; type: ADME, organism-based; settings: in vivo; in short: as §2
[15] = Metabolic stability in Sprague-Dawley rat plasma assessed as parent compound remaining at 400 uCi, iv after 30 mins by HPLC; type: ADME, organism-based; settings: read-out: Stability; in short: as §3
Heart [16] = assay: Biodistribution in C57BL/6N mouse heart at 50 uCi/110 uL, iv after 5 mins; type: ADME, organism-based; settings: in vivo; in short: as §1
Brain [17] = assay: Biodistribution in C57BL/6N mouse brain at 50 uCi/110 uL, iv after 30 mins; type: ADME, organism-based; settings: in vivo, 0.5 h; in short: as §1
Brain [18] = assay: Biodistribution in LPS treated C57BL/6N mouse brain at 50 uCi/110 uL, iv administered 6 hrs […] LPS challenge measured after 30 mins post drug dose; type: ADME, organism-based; settings: in vivo, 0.5 h; in short: as §2
Liver [19] = assay: Biodistribution in LPS treated C57BL/6N mouse liver at 50 uCi/110 uL, iv administered 6 hrs […] LPS challenge measured after 2 hrs post drug dose; type: ADME, organism-based; settings: in vivo; in short: as §4
Lung [20] = assay: Biodistribution in C57BL/6N mouse lung at 50 uCi/110 uL, iv after 2 hrs; type: ADME, organism-based; settings: in vivo; in short: as §1
Blood [21] = assay: Biodistribution in LPS treated C57BL/6N mouse blood at 50 uCi/110 uL, iv administered 6 hrs […] LPS challenge measured after 5 mins post drug dose; type: ADME, organism-based; settings: in vivo; in short: as §2
Muscle tissue [22] = assay: Biodistribution in C57BL/6N mouse muscle at 50 uCi/110 uL, iv after 5 mins; type: ADME, organism-based; settings: in vivo; in short: as §1
Liver [23] = assay: Biodistribution in C57BL/6N mouse liver at 50 uCi/110 uL, iv after 1 hr; type: ADME, organism-based; settings: in vivo; in short: as §1
Muscle tissue [24] = assay: Biodistribution in LPS treated C57BL/6N mouse muscle at 50 uCi/110 uL, iv administered 6 hrs […] LPS challenge measured after 2 hrs post drug dose; type: ADME, organism-based; settings: in vivo; in short: as §4
Lung [25] = assay: Biodistribution in C57BL/6N mouse lung at 50 uCi/110 uL, iv after 5 mins; type: ADME, organism-based; settings: in vivo; in short: as §1
Blood [26] = assay: Biodistribution in C57BL/6N mouse blood at 50 uCi/110 uL, iv after 2 hrs; type: ADME, organism-based; settings: in vivo; in short: as §1
Muscle tissue [27] = assay: Biodistribution in LPS treated C57BL/6N mouse muscle at 50 uCi/110 uL, iv administered 6 hrs […] LPS challenge measured after 30 mins post drug dose; type: ADME, organism-based; settings: in vivo, 0.5 h; in short: as §4
Kidney [28] = assay: Biodistribution in LPS treated C57BL/6N mouse kidney at 50 uCi/110 uL, iv administered 6 hrs […] LPS challenge measured after 2 hrs post drug dose; type: ADME, organism-based; settings: in vivo; in short: as §4
Bone [29] = assay: Biodistribution in LPS treated C57BL/6N mouse bone at 50 uCi/110 uL, iv administered 6 hrs before LPS challenge measured after 1 hr post drug dose; type: ADME, organism-based, Bone element; settings: in vivo, in the assay text read “6 hrs after LPS challenge” for “6 hrs before LPS challenge”; in short: as §2
Muscle tissue [30] = assay: Biodistribution in C57BL/6N mouse muscle at 50 uCi/110 uL, iv after 30 mins; type: ADME, organism-based; settings: in vivo, 0.5 h; in short: as §1
Lung [31] = assay: Biodistribution in C57BL/6N mouse lung at 50 uCi/110 uL, iv after 1 hr; type: ADME, organism-based; settings: in vivo; in short: as §1
Blood [32] = assay: Biodistribution in C57BL/6N mouse blood at 50 uCi/110 uL, iv after 5 mins; type: ADME, organism-based; settings: in vivo; in short: as §1
Muscle tissue [33] = assay: Biodistribution in C57BL/6N mouse muscle at 50 uCi/110 uL, iv after 1 hr; type: ADME, organism-based; settings: in vivo; in short: as §1
Muscle tissue [34] = assay: Biodistribution in C57BL/6N mouse muscle at 50 uCi/110 uL, iv after 2 hrs; type: ADME, organism-based; settings: in vivo; in short: as §1

Cc1cc(N)nc(CC(C)[18F])c1 (centres undefined)
Drug uptake (Liver [1]): 10.7 % ID/g
Drug uptake (Heart [2]): 0.41 % ID/g
Drug uptake (Brain [3]): 0.07 % ID/g
Drug uptake (Blood [4]): 0.86 % ID/g
remaining at 5 min [5]: 40.3%
Drug uptake (Blood [6]): 0.31 % ID/g
Drug uptake (Liver [7]): 7.06 % ID/g
Drug uptake (Heart [8]): 0.19 % ID/g
Drug uptake (Brain [9]): 1.81 % ID/g
Drug uptake (Bone [10]): 2.26 % ID/g
Drug uptake (Kidney [11]): 7.3 % ID/g
Drug uptake (Lung [12]): 1.84 % ID/g
Drug uptake (Liver [13]): 2.63 % ID/g
Drug uptake (Heart [14]): 0.12 % ID/g
remaining at 0.5 h [15]: 20.2%
Drug uptake (Heart [16]): 1.5 % ID/g
Drug uptake (Brain [17]): 0.28 % ID/g
Drug uptake (Brain [18]): 0.52 % ID/g
Drug uptake (Liver [19]): 0.42 % ID/g
Drug uptake (Lung [20]): 0.15 % ID/g
Drug uptake (Blood [21]): 3.69 % ID/g
Drug uptake (Muscle tissue [22]): 1.25 % ID/g
Drug uptake (Liver [23]): 2.59 % ID/g
Drug uptake (Muscle tissue [24]): 0.23 % ID/g
Drug uptake (Lung [25]): 3.33 % ID/g
Drug uptake (Blood [26]): 0.27 % ID/g
Drug uptake (Muscle tissue [27]): 1.06 % ID/g
Drug uptake (Kidney [28]): 0.91 % ID/g
Drug uptake (Bone [29]): 4.3 % ID/g
Drug uptake (Muscle tissue [30]): 0.71 % ID/g
Drug uptake (Lung [31]): 0.31 % ID/g
Drug uptake (Blood [32]): 2.37 % ID/g
Drug uptake (Muscle tissue [33]): 0.27 % ID/g
Drug uptake (Muscle tissue [34]): 0.34 % ID/g
